Measurements published in PubChem BioAssay.
Calls of active or inactive are those of the source.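 How the source made its calls, unless noted: active means fluorescence slope higher than the sample average by over 3 SD (cut at about -0.22 in these data, passing the limit was not always enough); inactive means the rest.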

Key:
[1] = inhibitors of TNFa-induced NFkB p65 translocation, primary screen, imaging, HUVEC, MLSMR starter and 10KST1 sets (AID 438;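 active means inhibition above 20% together with a positive visual image hit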;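 further: compound added about 3h40 before a 20 min TNFalpha stimulation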;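 on inhibition: signal is the nuclear over cytoplasmic p65 intensity ratio per well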); details: HUVEC TNFa-induced p65 nuclear translocation; cell count: measured here: nuclei count (cytotoxicity indicator), at 2.08 µM; inhibition: at 2 µM, stronger effect = higher value, 0% TNFa-plus-vehicle, 100% no-TNFa wells
[2] = reduction of polyQ htt aggregates in cells – imaging, exon1htt(103Q)mCFP cells, high-content imaging, primary screen (AID 483;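 active means visual image review flags a hit and inhibition of aggregation exceeds 20%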;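 further: compound exposure lasted 3 days before fixation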;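 on nuclei count: percent of the per-plate median nuclei count of sample wells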); details: exon1htt(103Q)mCFP cell line, aggregate imaging, at 2 µM; inhibition of aggregation: stronger effect = higher value; nuclei count: measured here: cell count, toxicity
[3] = endothelial E-selectin expression blockers – imaging, HUVEC, immunofluorescence, MLSMR starter and 10KST1 sets, primary screen (AID 487;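 active means visually confirmed hit in the image check and inhibition above 20%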;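 on inhibition: signal is fraction of cell area covered by stained E-selectin grains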;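 on nuclei count: 100% = median nuclei count of all wells on the same plate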); details: HUVEC TNFalpha-induced E-selectin immunofluorescence imaging, at 2 µM; inhibition: stronger effect = higher value; nuclei count: measured here: cell number, toxicity
[4] = target: Voltage-gated potassium channel subunit beta-2 (Rattus norvegicus) (UniProt P62483); assay: inhibitors of rat Kvbeta2 reductase activity – biochemical, NADPH fluorescence, primary screen (AID 622); details: recombinant KvBeta, 4-cyanobenzaldehyde reduction, at 10 µM, stronger effect = higher value;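 further: slope of raw intensity against log time taken from 70 to 1610 s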
Sequence of Voltage-gated potassium channel subunit beta-2 (Rattus norvegicus) (P62483 whole entry, looked up): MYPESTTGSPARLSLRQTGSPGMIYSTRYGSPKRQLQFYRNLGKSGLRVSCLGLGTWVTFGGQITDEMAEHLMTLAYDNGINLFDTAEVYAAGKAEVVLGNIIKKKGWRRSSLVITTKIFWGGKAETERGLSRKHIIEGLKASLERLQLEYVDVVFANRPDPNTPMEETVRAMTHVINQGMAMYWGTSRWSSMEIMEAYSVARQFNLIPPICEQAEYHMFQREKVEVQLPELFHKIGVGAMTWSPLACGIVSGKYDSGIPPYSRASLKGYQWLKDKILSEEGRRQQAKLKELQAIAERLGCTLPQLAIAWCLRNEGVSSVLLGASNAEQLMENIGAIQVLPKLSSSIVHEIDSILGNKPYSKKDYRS

[5] = target: Voltage-gated potassium channel subunit beta-2 (Rattus norvegicus) (UniProt P62483); assay: enhancers of rat Kvbeta2 NADPH turnover – biochemical, NADPH fluorescence, primary screen (AID 623;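 active means NADPH fluorescence slope more negative than the mean of all samples by about 3 SD, 99.7% confidence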;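 further: fluorescence intensity change per second fitted from 20 to 320 s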); details: Recombinant KvBeta, NADPH fluorescence decrease slope, 10 min; at 10 µM; stronger effect = lower value
[6] = target: Alpha-2C adrenergic receptor (Homo sapiens) (UniProt P18825); assay: compounds altering alpha2C-coupled GIRK flux – cell-based, HEK293 alpha2C/GIRK1/2, thallium flux, primary screen (AID 624;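 active means fluorescence slope after compound addition differing from the mean of all screened samples at 99.7% confidence, in either direction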;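 further: slope of fluorescence ratio to pre-addition baseline per second over 15 to 24 s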); details: thallium flux BTC fluorescence, at 10 µM, actives lie on both sides
Sequence of Alpha-2C adrenergic receptor (Homo sapiens) (P18825 whole entry, looked up): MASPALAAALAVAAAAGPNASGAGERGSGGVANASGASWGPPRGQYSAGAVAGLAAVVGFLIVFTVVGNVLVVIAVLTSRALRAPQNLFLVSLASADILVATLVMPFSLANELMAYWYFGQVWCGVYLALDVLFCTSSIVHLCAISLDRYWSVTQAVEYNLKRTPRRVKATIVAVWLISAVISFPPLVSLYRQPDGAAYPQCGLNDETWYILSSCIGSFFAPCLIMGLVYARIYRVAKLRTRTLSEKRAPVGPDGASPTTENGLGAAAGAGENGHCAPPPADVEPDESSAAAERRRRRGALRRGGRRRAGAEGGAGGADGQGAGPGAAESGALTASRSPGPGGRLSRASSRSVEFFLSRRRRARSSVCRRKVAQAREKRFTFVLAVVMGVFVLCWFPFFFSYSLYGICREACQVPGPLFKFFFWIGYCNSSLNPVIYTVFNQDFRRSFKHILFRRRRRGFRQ

[7] = inhibitors of larval lipid processing in zebrafish, primary screen, whole organism, PED6 fluorescence, gall bladder and intestine (AID 686;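 active means a full or partial loss of lipid-probe fluorescence in the fish gall bladder, intestine or both, judged by eye; inactive means no fluorescence loss, or compound toxic to the fish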;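 further: larvae 5 to 7 days old with five fish per well; signal comes from phospholipase A2 cleavage of quenched PED6 carried via bile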); details: Zebrafish larvae PED6 lipid processing, fluorescence scoring; screened at 20 µM (by protocol)
Summary of the method: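 Incubation: overnight exposure of larvae to compound plus PED6 / Test system: live zebrafish larvae aged 5-7 days, whole organism / Amount: 5 larvae per well / Read-out basis: visual per-well fluorescence inhibition score / Signal: visual fluorescence microscopy scoring of gall bladder, gut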

[8] = blockers of RIG-like receptor reporter activation – cell-based, Sendai virus stimulus, luciferase, 10K MLSCN set, TLR/RLR signaling modifier project, primary screen (AID 602276;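 active means inhibition at or above 50% at 10 µM; inactive means inhibition below 50%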;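 further: firefly luciferase from ISG56 promoter only with Renilla not read in this screen; 0% = Sendai virus plus DMSO and 100% = medium plus DMSO without virus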); details: HEK293 RL24 IRF3 luciferase reporter, at 10 µM, stronger effect = higher value
[9] = TLR3 IRF3 reporter activation blockers – cell-based, poly I:C stimulus, luciferase, 10K MLSCN set, primary screen (AID 602277;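 active means inhibition of the reporter signal at or above 50%; inactive means inhibition below 50%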); details: HEK293-TLR3 RL24 IRF3 luciferase reporter, at 10 µM, stronger effect = higher value

Structure (SMILES)	cell count [1]	inhibition [1]	inhibition of aggregation [2]	nuclei count [2]	inhibition [3]	nuclei count [3]	fluorescence slope [4]	NADPH fluorescence slope [5]	slope [6]	outcome [7]	inhibition [8]	inhibition [9]
O=C(NC1CCCCCCC1)C1CCN(c2nc3ccccc3o2)CC1	737	-10.2% (inactive)	9.4% (inactive)	94.8%	-34.9% (inactive)	116%	-0.334 (inactive)	8.8e-06 (inactive)	0.0059 (inactive)	inactive	6.61% (inactive)	-11.1% (inactive)
CC12CCC(C(=O)N3CCN(C(=O)C45CCC(C)(C(=O)O4)C5(C)C)CC3)(OC1=O)C2(C)C	575	-8.7% (inactive)	-6.1% (inactive)	108%	-42.4% (inactive)	140%	-0.391 (inactive)	-7.7e-05 (inactive)	0.00544 (inactive)	inactive	-54.1% (inactive)	99.3% (active)
Cc1nn(-c2ccccc2)c2[nH]c(C(F)(F)F)cc(=O)c12	364	0.7% (inactive)	17.9% (inactive)	103%	-10.5% (inactive)	97.8%	-0.411 (inactive)	-4.4e-05 (inactive)	0.00725 (inactive)	inactive	5.93% (inactive)	-1.53% (inactive)
COc1ccc(-c2noc(CCCOc3ccccc3)n2)cc1OC	429	1.5% (inactive)	21% (inactive)	93%	-33% (inactive)	134%	-0.473 (inactive)	-1.6e-05 (inactive)	0.00512 (inactive)	inactive	-2.22% (inactive)	-9.66% (inactive)
O=C(Cc1cccs1)N(c1ccccc1)C1C=CS(=O)(=O)C1 (centres undefined)	294	4.2% (inactive)	-21.3% (inactive)	110%	8.4% (inactive)	88.2%	-0.376 (inactive)	-5.4e-05 (inactive)	0.0046 (inactive)	inactive	10.7% (inactive)	15.6% (inactive)
COCCn1c(C)cc(C(=O)COC(=O)c2ccc(N3CCCC3=O)cc2)c1C	527	-16.9% (inactive)	12.8% (inactive)	97.9%	26.9% (inactive)	103%	-0.329 (inactive)	-7.1e-05 (inactive)	0.00515 (inactive)	inactive	14.7% (inactive)	26.1% (inactive)
Cc1nc2c(-c3ccccc3)c(C)[nH]n2c(=O)c1Cl	277	-8.3% (inactive)	2.3% (inactive)	109%	-5.5% (inactive)	84.2%	-0.485 (inactive)	3e-05 (inactive)	0.00434 (inactive)	inactive	-11.4% (inactive)	-22.1% (inactive)
COC(=O)c1ccc(CSc2nnnn2Cc2ccccc2)cc1	341	3% (inactive)	-32.1% (inactive)	108%	-32.4% (inactive)	104%	-0.322 (inactive)	3.4e-06 (inactive)	0.00496 (inactive)	inactive	9.31% (inactive)	37.9% (inactive)
c1cc2c(cc1C1CCCN1)OCCCO2 (centres undefined)	411	-7.9% (inactive)	-16.6% (inactive)	116%	-44% (inactive)	116%	-0.418 (inactive)	1.8e-05 (inactive)	0.00434 (inactive)	inactive	-9.84% (inactive)	-8.78% (inactive)
COc1cc2cc(C(c3nnnn3C3CCCC3)N3CCCCCC3)c(=O)[nH]c2cc1OC (centres undefined)	477	-13.3% (inactive)	22.5% (inactive)	75%	40.8% (inactive)	73.4%	-0.351 (inactive)	-7.3e-05 (inactive)	0.00516 (inactive)	inactive	17% (inactive)	20.8% (inactive)
CCOC(=O)C1=C(c2ccccc2)N2CCS(=O)(=O)N=C2S1	531	0.5% (inactive)	-5.8% (inactive)	105%	-98.9% (inactive)	108%	-0.271 (inactive)	-1e-05 (inactive)	0.0047 (inactive)	inactive	16.1% (inactive)	20.5% (inactive)
Cc1ccc2nc(C3CCN(CC(=O)N4CCCCCC4)CC3)[nH]c2c1	579	-13.8% (inactive)	2.2% (inactive)	101%	-39.2% (inactive)	111%	-0.453 (inactive)	-5.8e-05 (inactive)	0.00562 (inactive)	active; weak signal in gallbladder and intestine	8.23% (inactive)	13.7% (inactive)
Cc1cc(C(=O)CSc2nnc(-c3ccccc3)n2C)c(C)n1C	403	4.4% (inactive)	3.6% (inactive)	88.2%	-5.3% (inactive)	107%	-0.477 (inactive)	-5.5e-05 (inactive)	0.00512 (inactive)	inactive	-0.894% (inactive)	78.4% (active)
Cc1cccc(OCC(=O)Nc2ccc(N3CCCC3)cc2)c1C	553	-2.5% (inactive)	-18.4% (inactive)	93.1%	-53.5% (inactive)	83.5%	-0.37 (inactive)	-6.9e-05 (inactive)	0.005 (inactive)	inactive	7.46% (inactive)	6.78% (inactive)
CNC(=O)OC(C)CNS(=O)(=O)c1ccc(C)cc1 (centres undefined)	441	9.8% (inactive)	5.2% (inactive)	103%	-36.3% (inactive)	118%	-0.433 (inactive)	-4.1e-05 (inactive)	0.00412 (inactive)	inactive	19.5% (inactive)	17.5% (inactive)
Cc1cccc(C)c1-n1nnnc1SCSc1nnnn1-c1c(C)cccc1C	409	7.5% (inactive)	-3.2% (inactive)	101%	-231% (inactive)	116%	-0.445 (inactive)	-2.4e-07 (inactive)	0.00806 (inactive)	inactive	4.69% (inactive)	15% (inactive)
CCCN1Cc2cccc(C(=O)NC3CCCC3)c2C1=O	653	0.7% (inactive)	14% (inactive)	95.2%	-62.4% (inactive)	101%	-0.349 (inactive)	-6.1e-05 (inactive)	0.0059 (inactive)	inactive	11.8% (inactive)	22.8% (inactive)
O=C(O)c1ccc(C2SCC(=O)N2Cc2ccccc2)cc1 (centres undefined)	323	-0.4% (inactive)	15.9% (inactive)	57.9%	7.3% (inactive)	101%	-0.382 (inactive)	1.2e-05 (inactive)	0.00611 (inactive)	inactive	-6.17% (inactive)	0.315% (inactive)
Cc1ccc(S(=O)(=O)N(CC(=O)N2CCC(C(N)=O)CC2)Cc2ccc(F)cc2)cc1	473	3.5% (inactive)	-8.5% (inactive)	91.9%	34.4% (inactive)	110%	-0.361 (inactive)	-6.9e-05 (inactive)	0.00526 (inactive)	inactive	10.4% (inactive)	15.9% (inactive)
CCOC(=O)c1c(-c2ccc(C)o2)csc1NC(=O)CN1CCN(CC)CC1	393	-0.4% (inactive)	8.3% (inactive)	95.5%	-12.2% (inactive)	106%	-0.409 (inactive)	-3.8e-05 (inactive)	0.0051 (inactive)	inactive	11.4% (inactive)	22% (inactive)
COc1cc(C(=O)N(C)c2nnc(-c3cccnc3)s2)cc(OC)c1OC	646	-5.5% (inactive)	0.4% (inactive)	99.2%	3.6% (inactive)	103%	-0.5 (inactive)	1.3e-05 (inactive)	0.00473 (inactive)	inactive	-9.5% (inactive)	-1.29% (inactive)
COc1ccc(CN(CC(=O)NCC2CCCO2)C(=O)CCC(=O)Nc2cc(C)on2)cc1 (centres undefined)	242	7.6% (inactive)	7.1% (inactive)	89.3%	13.1% (inactive)	104%	-0.399 (inactive)	-1.6e-05 (inactive)	0.00463 (inactive)	inactive	-9.53% (inactive)	-6.1% (inactive)
O=C(CCn1[nH]c(=O)c2ccccc2c1=O)NCCO	588	-6.5% (inactive)	0.4% (inactive)	97.8%	-35.4% (inactive)	71.1%	-0.361 (inactive)	-5.6e-05 (inactive)	0.00681 (inactive)	inactive	1.06% (inactive)	-8.68% (inactive)
COC(=O)CN(Cc1ccco1)S(=O)(=O)c1ccccc1	554	-13.3% (inactive)	-8.4% (inactive)	111%	-9.7% (inactive)	112%	-0.351 (inactive)	-5.1e-05 (inactive)	0.00494 (inactive)	inactive	7.73% (inactive)	6.21% (inactive)
COc1ccc(C2C(C(=O)c3sc(C)nc3C)=C(O)C(=O)N2CCN(C)C)cc1 (centres undefined)	560	13.4% (inactive)	6.9% (inactive)	110%	-15.4% (inactive)	123%	-0.335 (inactive)	-6.7e-05 (inactive)	0.00568 (inactive)	inactive	10.9% (inactive)	9.69% (inactive)
CSc1ncc(Cl)c(C(=O)Nc2ccc(S(=O)(=O)N3CCOCC3)cc2)n1	288	-0.8% (inactive)	-8.6% (inactive)	101%	2.7% (inactive)	131%	-0.433 (inactive)	-5.7e-05 (inactive)	0.00479 (inactive)	inactive	4.78% (inactive)	0.446% (inactive)
CN(C)C(=O)COc1ccc2cc(-c3ccccc3)c(=O)oc2c1	300	-4% (inactive)	14.5% (inactive)	89.5%	-75.1% (inactive)	146%	-0.00785 (inactive)	0 (inactive)	0.0053 (inactive)	inactive	-24.2% (inactive)	98.1% (active)
